Assay results from PMC8738139 (Neuron, 2021).

Molecular target: CNGA1 (Homo sapiens, UniProt P29973+Q14028)
Assay: cryo-EM structures
Format: cell-based
Outline: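 HEK293 cells co-transfected with human CNGA1/B1 and a GFP marker, then trypsinised and re-plated 48 h later. Whole-cell currents recorded at 100 mV. Pipette: 140 mM KCl, 5 mM EGTA, 10 mM HEPES pH 7.4, 1 mM cGMP. Bath: 140 mM NaCl, 4 mM KCl, 1 mM EGTA, 10 mM HEPES pH 7.4 plus varied test compound. Ki from Hill fit; mean ± SEM, n=5.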

CNGA1, sequence (P29973 141-686): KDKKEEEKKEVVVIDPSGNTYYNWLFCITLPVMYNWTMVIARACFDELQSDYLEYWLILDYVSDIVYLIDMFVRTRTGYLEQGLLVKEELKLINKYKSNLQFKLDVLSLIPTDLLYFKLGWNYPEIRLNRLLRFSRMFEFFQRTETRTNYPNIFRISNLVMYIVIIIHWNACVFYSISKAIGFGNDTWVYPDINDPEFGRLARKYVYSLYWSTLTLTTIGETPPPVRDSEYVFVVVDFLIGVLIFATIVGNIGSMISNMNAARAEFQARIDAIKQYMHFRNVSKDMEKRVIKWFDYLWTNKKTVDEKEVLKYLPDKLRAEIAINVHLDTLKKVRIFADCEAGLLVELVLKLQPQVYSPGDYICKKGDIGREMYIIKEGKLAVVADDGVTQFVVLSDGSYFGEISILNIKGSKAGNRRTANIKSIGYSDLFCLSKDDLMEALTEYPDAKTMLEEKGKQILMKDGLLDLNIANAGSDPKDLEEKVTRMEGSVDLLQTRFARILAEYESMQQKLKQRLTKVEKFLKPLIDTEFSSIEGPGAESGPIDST
CNGA1, sequence (Q14028 456-1251): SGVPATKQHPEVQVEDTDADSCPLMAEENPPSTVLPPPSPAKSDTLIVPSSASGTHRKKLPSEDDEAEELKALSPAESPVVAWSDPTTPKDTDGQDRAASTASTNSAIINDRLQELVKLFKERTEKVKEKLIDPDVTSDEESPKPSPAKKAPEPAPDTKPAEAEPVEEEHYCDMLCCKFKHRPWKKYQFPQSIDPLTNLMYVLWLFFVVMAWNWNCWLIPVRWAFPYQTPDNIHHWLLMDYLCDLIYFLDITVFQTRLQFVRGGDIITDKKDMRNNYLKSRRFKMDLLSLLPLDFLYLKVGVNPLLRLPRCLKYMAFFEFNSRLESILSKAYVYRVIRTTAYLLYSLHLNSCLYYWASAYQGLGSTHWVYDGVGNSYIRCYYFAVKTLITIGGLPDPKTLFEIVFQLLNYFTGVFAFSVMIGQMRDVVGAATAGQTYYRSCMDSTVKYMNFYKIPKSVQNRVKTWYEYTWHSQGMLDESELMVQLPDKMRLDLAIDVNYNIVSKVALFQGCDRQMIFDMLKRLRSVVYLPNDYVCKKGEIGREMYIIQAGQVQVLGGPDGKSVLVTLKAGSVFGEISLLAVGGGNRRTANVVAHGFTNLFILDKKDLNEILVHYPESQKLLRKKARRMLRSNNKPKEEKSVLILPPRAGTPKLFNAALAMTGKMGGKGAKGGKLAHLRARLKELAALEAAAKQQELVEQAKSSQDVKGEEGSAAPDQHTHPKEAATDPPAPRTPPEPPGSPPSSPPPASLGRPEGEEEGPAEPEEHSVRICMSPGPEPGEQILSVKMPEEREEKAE

- Ki: 3.68 ± 0.13 µM
Structure (SMILES): COc1ccc([C@H]2Sc3ccccc3N(CCN(C)C)C(=O)[C@H]2OC(C)=O)cc1 [L-cis-Diltiazem]
